Here are results for 31 molecules from ChEMBL document CHEMBL1130274, “Fibrinogen receptor (GPIIb-IIIa) antagonists derived from 5,6-bicyclic templates. Amidinoindoles, amidinoindazoles, and amidinobenzofurans containing the N-alpha-sulfonamide carboxylic acid function as potent platelet aggregation inhibitors” (J Med Chem, 1997).

A word on the IC50: it is the point on the concentration scale where inhibition reaches its midpoint. High values mean lower potency, low ones higher potency.

What all share (format): protein-complex assay
Assay [1] has as its target T1, Integrin alpha-V/beta-3 (Homo sapiens, UniProt P05106+P06756). The assay can be described thus: Inhibition of vitronectin binding to the purified immobilized vitronectin receptor (alpha v, beta 3). Put shortly: (§1)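 Solid-phase microtiter assay. Purified integrin (GPIIb-IIIa or αvβ3) was coated at 1 μg/well overnight at 4 °C in Tris pH 7.4 buffer with CaCl2, then blocked with 35 mg/mL BSA for 2–3 h. Biotinylated fibrinogen or vitronectin (20 nM final) plus compound was incubated 3 h at room temperature. Bound ligand was detected with alkaline phosphatase anti-biotin antibody and pNPP at 405 nm.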

The target of assay [2] is Integrin alpha-IIb/beta-3 (Homo sapiens, UniProt P05106+P08514). As to the kind of experiment: Inhibitory activity of fibrinogen binding to purified immobilized glycoprotein (fibrinogen receptor).
Sequence of Integrin alpha-IIb/beta-3 (P05106 27-788 limits assumed): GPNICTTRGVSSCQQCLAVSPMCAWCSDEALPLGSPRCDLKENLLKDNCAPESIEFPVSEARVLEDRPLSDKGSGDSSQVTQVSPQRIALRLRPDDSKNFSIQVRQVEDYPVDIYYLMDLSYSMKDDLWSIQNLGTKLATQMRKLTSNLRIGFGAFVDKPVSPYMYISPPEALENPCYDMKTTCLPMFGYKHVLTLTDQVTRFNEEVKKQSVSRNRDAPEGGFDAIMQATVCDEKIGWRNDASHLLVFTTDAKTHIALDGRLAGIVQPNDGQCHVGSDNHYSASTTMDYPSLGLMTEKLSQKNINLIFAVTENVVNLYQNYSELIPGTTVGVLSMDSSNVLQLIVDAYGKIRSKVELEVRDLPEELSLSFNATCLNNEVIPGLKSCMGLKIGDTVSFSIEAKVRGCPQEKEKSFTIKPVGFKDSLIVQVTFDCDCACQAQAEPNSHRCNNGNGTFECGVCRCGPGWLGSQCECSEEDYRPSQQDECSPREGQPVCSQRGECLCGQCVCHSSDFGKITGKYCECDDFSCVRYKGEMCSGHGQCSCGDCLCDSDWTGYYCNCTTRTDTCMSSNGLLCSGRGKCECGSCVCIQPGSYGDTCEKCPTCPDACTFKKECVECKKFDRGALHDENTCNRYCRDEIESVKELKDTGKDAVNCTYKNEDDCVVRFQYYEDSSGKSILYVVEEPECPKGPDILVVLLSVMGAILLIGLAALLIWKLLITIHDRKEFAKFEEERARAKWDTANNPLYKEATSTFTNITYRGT
Sequence of Integrin alpha-IIb/beta-3 (P08514 32-887 limits assumed): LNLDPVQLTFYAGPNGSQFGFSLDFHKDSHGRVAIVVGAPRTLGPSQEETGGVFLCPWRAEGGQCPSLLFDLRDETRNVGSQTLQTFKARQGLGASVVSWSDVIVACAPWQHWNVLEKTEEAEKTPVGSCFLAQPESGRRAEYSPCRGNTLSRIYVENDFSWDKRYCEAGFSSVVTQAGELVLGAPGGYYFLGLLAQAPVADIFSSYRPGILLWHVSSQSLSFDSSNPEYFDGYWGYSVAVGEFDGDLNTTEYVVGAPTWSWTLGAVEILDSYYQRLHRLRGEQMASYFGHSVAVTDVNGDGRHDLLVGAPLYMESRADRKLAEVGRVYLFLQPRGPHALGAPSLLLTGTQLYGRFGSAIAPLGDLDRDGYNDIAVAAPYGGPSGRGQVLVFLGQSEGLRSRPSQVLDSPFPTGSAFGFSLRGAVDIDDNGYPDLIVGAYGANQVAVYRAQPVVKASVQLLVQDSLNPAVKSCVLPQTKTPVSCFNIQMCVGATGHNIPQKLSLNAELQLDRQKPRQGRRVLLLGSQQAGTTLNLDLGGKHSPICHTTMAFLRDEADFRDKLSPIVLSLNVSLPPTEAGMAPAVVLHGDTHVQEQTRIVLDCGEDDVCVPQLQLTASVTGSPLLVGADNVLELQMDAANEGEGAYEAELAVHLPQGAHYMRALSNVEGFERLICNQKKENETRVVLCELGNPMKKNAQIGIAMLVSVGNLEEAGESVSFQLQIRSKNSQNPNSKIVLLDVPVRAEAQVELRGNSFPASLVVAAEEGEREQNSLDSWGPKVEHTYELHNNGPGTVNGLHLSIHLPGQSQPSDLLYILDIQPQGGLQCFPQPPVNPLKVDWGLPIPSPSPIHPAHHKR
Sequence of Integrin alpha-IIb/beta-3 (P08514 891-1039 limits assumed): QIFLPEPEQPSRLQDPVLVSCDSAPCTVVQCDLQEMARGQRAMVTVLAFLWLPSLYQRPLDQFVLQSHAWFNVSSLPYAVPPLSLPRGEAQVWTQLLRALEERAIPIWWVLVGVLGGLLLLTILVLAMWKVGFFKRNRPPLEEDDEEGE
Assay [3] deals with T1, Integrin alpha-V/beta-3. As to the kind of experiment: Inhibition of vitronectin binding to purified immobilized vitronectin receptor alpha v beta3. Put shortly:
as §1

A value given as a limit tells only on which side of the number the result lay.

T1 sequence (P05106 27-788 limits assumed): as the sequence (P05106 27-788 limits assumed) above
T1 sequence (P06756 31-889 limits assumed): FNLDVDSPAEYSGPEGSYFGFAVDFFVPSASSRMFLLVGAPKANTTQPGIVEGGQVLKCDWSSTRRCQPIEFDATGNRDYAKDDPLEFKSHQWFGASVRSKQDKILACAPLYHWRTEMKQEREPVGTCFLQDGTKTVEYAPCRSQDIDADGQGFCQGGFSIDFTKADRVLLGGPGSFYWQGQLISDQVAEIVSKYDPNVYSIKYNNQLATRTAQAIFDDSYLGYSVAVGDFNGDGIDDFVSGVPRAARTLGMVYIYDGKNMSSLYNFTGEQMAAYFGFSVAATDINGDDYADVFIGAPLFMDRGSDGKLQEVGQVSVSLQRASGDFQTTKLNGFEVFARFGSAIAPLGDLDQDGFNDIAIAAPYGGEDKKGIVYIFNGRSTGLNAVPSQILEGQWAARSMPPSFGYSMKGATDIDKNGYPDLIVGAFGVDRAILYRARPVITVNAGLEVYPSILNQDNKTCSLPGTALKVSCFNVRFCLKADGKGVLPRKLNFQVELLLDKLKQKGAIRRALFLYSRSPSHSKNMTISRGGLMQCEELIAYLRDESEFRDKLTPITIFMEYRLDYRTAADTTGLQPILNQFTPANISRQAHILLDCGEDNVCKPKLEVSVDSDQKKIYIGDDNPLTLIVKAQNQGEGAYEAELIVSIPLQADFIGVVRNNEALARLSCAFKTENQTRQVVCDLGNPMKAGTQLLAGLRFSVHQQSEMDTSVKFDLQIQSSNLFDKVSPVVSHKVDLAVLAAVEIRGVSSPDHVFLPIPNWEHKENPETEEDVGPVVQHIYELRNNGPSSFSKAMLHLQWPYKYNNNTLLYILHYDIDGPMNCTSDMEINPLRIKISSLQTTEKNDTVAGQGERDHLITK
T1 sequence (P06756 891-1048 limits assumed): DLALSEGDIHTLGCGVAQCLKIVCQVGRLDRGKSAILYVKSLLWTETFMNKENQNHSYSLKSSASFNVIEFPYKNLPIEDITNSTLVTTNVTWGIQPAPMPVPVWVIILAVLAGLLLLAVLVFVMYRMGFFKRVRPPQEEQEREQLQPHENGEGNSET

In the case of `N=C(N)c1ccc2oc(C(=O)NCCC(=O)NC[C@H](NS(=O)(=O)c3ccccc3)C(=O)O)cc2c1`, the results for the IC50 in assay [1] and in assay [2] were more than 100000 nM and 1.8 nM, respectively. For the molecule `C#CC(CC(=O)O)NC(=O)CCNC(=O)c1cc2cc(C(=N)N)ccc2o1` (stereo not given), the IC50 in assay [1] is more than 100000 nM; in assay [2] it was 40 nM. Taken in the same sequence, the figures for `N=C(N)c1ccc2oc(C(=O)NCCC(=O)NC[C@H](NS(=O)(=O)c3ccc(I)cc3)C(=O)O)cc2c1` were more than 100000 nM and 2 nM.

In assay [2], `N=C(N)c1ccc2[nH]c(C(=O)NC(CC(=O)NC(CC(=O)O)c3ccccc3)C(F)(F)F)cc2c1` (stereo not given) had an IC50 of 10000 nM. Consider `N=C(N)c1ccc2[nH]c(C(=O)NCCC(=O)NC(CC(=O)O)c3ccccc3)cc2c1` (stereo not given), for which the IC50 in assay [2] came out at 1000 nM.

On to `N=C(N)c1ccc2oc(C(=O)NCCC(=O)NC(CC(=O)O)c3ccccc3)cc2c1` (stereo not given), for which the IC50 was determined as 60000 nM in assay [1] and 150 nM in assay [2].

As for `N=C(N)c1ccc2[nH]c(C(=O)NCC(=O)NC(CC(=O)O)c3ccccc3)cc2c1` (stereo not given), in assay [2], the IC50 came out at 10000 nM.

With `COc1ccc(C(CC(=O)O)NC(=O)CCNC(=O)c2cc3cc(C(=N)N)ccc3o2)cc1OC` (stereo not given), the IC50 in assay [2] is 40 nM.

`N=C(N)c1ccc2oc(C(=O)NCCC(=O)NC(CC(=O)O)c3cc(F)ccc3F)cc2c1` (stereo not given): the IC50 in assay [1] is more than 100000 nM; in assay [2] it was 125 nM. In assay [2], `N=C(N)c1ccc2[nH]c(C(=O)N3CCC(C(=O)NC(CC(=O)O)c4ccccc4)CC3)cc2c1` (stereo not given) returned a half-inhibitory concentration (IC50) of 6000 nM.

As for `N=C(N)c1ccc2oc(C(=O)NCCC(=O)NCCC(=O)O)cc2c1`, the figures for the IC50 in assay [1] and in assay [2] were more than 100000 nM and 20 nM, respectively. As for `N=C(N)c1ccc2oc(C(=O)NCCC(=O)NC(CC(=O)O)C(F)(F)F)cc2c1` (stereo not given), the results for the IC50 in assay [1] and in assay [2] were more than 100000 nM and 40 nM, respectively. Regarding `N=C(N)c1ccc2oc(C(=O)NCCC(=O)NC(CC(=O)O)c3cc(F)cc(F)c3)cc2c1` (stereo not given), the half-maximal inhibitory concentration (IC50) in assay [1] was more than 100000 nM; in assay [2] it was 100 nM. On the same counts, the results for `CN(CCC(=O)NC(CC(=O)O)c1ccccc1)C(=O)c1cc2cc(C(=N)N)ccc2o1` (stereo not given) are more than 100000 nM and 150 nM. Take `CCCCS(=O)(=O)N[C@@H](CNC(=O)CCNC(=O)c1cc2cc(C(=N)N)ccc2o1)C(=O)O`: the IC50 in assay [1] is more than 100000 nM; in assay [2], 2 nM. For the molecule `CN(C)c1cccc2c(S(=O)(=O)N[C@@H](CNC(=O)CCNC(=O)c3cc4cc(C(=N)N)ccc4o3)C(=O)O)cccc12`, the results for the IC50 in assay [1] and in assay [2] were more than 100000 nM and 2 nM, respectively.

In assay [2], `N=C(N)c1ccc2[nH]c(C(=O)Nc3cccc(C(=O)NC(CC(=O)O)c4ccccc4)c3)cc2c1` (stereo not given) returned an IC50 of 50000 nM. On to `N=C(N)c1ccc2oc(C(=O)N3CCC[C@@H]3C(=O)NC(CC(=O)O)c3ccccc3)cc2c1` (stereo not given in full), for which the IC50 in assay [2] amounted to 1000 nM. With `N=C(N)c1ccc2oc(C(=O)NCCC(=O)NC[C@H](N)C(=O)O)cc2c1`, the IC50 in assay [1] is more than 100000 nM; in assay [2] it was 40 nM. `N=C(N)c1ccc2oc(C(=O)NCCC(=O)NC(CC(=O)O)c3cccnc3)cc2c1` (stereo not given): the results for the IC50 in assay [1] and in assay [2] were 100000 nM and 40 nM, respectively. In turn, `N=C(N)c1ccc2oc(C(=O)N3Cc4ccccc4CC3C(=O)NC(CC(=O)O)c3ccccc3)cc2c1` (stereo not given) displayed an IC50 in assay [2] of 500 nM. On to `CC(C)(NC(=O)c1cc2cc(C(=N)N)ccc2[nH]1)C(=O)NC(CC(=O)O)c1ccccc1` (stereo not given), for which the IC50 in assay [2] is more than 100000 nM. For the molecule `N=C(N)c1ccc2oc(C(=O)NCCC(=O)NC(CC(=O)O)c3ccc(F)c(F)c3)cc2c1` (stereo not given), the IC50 is more than 100000 nM in assay [1] and 200 nM in assay [2]. `CN(CC(=O)NC(CC(=O)O)c1ccccc1)C(=O)c1cc2cc(C(=N)N)ccc2[nH]1` (stereo not given) had an IC50 in assay [2] of 10000 nM. The same measure, in the same setting: the value for `N=C(N)c1ccc2oc(C(=O)NCC(=O)NC(CC(=O)O)c3ccccc3)cc2c1` (stereo not given) was 300 nM. `CC(CC(=O)NC(CC(=O)O)c1ccccc1)NC(=O)c1cc2cc(C(=N)N)ccc2[nH]1` (stereo not given): the IC50 was 125000 nM in assay [1] and 2500 nM in assay [2].

On to `CN(CCC(=O)NC(CC(=O)O)c1ccccc1)C(=O)c1cc2cc(C(=N)N)ccc2[nH]1` (stereo not given), for which the IC50 in assay [3] was more than 100000 nM; in assay [2], 20 nM. In the case of `N=C(N)c1ccc2oc(C(=O)N3CCCC(C(=O)NC(CC(=O)O)c4ccccc4)C3)cc2c1` (stereo not given), the IC50 in assay [2] amounted to 400 nM. Regarding `CCCCS(=O)(=O)NC(CNC(=O)CCNC(=O)c1c[nH]c2cc(C(=N)N)ccc12)C(=O)O` (stereo not given), the IC50 in assay [1] is more than 100000 nM; in assay [2], 2 nM. On the same counts, the results for `CCCCS(=O)(=O)NC(CNC(=O)CCNC(=O)c1[nH]nc2cc(C(=N)N)ccc12)C(=O)O` (stereo not given) are more than 100000 nM and 2 nM. Take `CC(CC(=O)NC(CC(=O)O)c1ccccc1)NC(=O)c1cc2cc(C(=N)N)ccc2o1` (stereo not given): the results for the IC50 in assay [1] and in assay [2] were more than 100000 nM and 20 nM, respectively.
